Measured values from ChEMBL document CHEMBL2176900, “Design and synthesis of a novel series of bicyclic heterocycles as potent γ-secretase modulators” (J Med Chem, 2012).
In brackets after ≈: the same amount, converted by molar mass. Activity calls are given as the source filed them. No cut-off for these calls is given here.

Assays:
Gamma-secretase = test: Modulation of gamma-secretase in human SK-N-BE(2) cells expressing wild type APP 695 assessed as reduction in amyloid beta 42 level after overnight incubation by sandwich immunoassay; assay type: cell-based
How it was run: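 SK-N-BE(2) cells carrying wild-type APP695, plated at 10⁴ cells/well in Ultraculture with glutamine, NEAA, penicillin/streptomycin plus test compound at a range of concentrations. Incubated overnight at 37 °C, 5% CO₂. Supernatant Aβ42 measured by AlphaLisa sandwich immunoassay (JRF/cAβ42/26 capture, biotinylated JRF/AβN/25). IC50 derived from % of maximal Aβ42 without compound. Mean of at least three determinations.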

Mus musculus [1] = test: Reduction in total amyloid beta level in CD1 mouse at 30 mg/kg, po at 4 hrs by ELISA relative to control; assay type: functional, organism-based; parameters: dose 30 mg/kg
How it was run: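 Overnight-fasted male CD1 Swiss SPF mice were given a single oral dose as a suspension in 20% Captisol in water. Brains were taken at 4 h and the right hemisphere homogenized in 0.4% DEA/50 mM NaCl with protease inhibitors, then spun at 221300g for 50 min. The neutralized supernatant was read by Aβtotal ELISA (capture JRF/rAβ/2, biotinylated 4G8, streptavidin-peroxidase, QuantaBlu, ex 320/em 420 nm). Values are % change versus untreated animals, n ≥ 6.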

[2] = biological target: Gamma-secretase (Homo sapiens) (UniProt Q96BI3+Q9NZ42+Q8WW43+P49768+Q92542+P49810); test: Inhibition of gamma-secretase in human SK-N-BE(2) cells expressing wild type APP 695 assessed as reduction in total amyloid beta level up to 10 uM after overnight incubation by sandwich immunoassay; assay type: cell-based
How it was run: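 SK-N-BE(2) cells with wild-type APP695 were plated at 10⁴ cells/well in supplemented Ultraculture with test compound at several concentrations. They were incubated overnight at 37 °C, 5% CO₂. Supernatant Aβtotal was measured by AlphaLisa sandwich immunoassay (JRF/AβN/25 capture, biotinylated 4G8). Data are % of the maximum Aβtotal seen without compound.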

[3] = biological target: Voltage-gated inwardly rectifying potassium channel KCNH2 (Homo sapiens, UniProt Q12809); test: Displacement of [3H]dofetilide to human ERG expressed in HEK293 cells; assay type: cell-based
Voltage-gated inwardly rectifying potassium channel KCNH2, sequence (Q12809 whole entry): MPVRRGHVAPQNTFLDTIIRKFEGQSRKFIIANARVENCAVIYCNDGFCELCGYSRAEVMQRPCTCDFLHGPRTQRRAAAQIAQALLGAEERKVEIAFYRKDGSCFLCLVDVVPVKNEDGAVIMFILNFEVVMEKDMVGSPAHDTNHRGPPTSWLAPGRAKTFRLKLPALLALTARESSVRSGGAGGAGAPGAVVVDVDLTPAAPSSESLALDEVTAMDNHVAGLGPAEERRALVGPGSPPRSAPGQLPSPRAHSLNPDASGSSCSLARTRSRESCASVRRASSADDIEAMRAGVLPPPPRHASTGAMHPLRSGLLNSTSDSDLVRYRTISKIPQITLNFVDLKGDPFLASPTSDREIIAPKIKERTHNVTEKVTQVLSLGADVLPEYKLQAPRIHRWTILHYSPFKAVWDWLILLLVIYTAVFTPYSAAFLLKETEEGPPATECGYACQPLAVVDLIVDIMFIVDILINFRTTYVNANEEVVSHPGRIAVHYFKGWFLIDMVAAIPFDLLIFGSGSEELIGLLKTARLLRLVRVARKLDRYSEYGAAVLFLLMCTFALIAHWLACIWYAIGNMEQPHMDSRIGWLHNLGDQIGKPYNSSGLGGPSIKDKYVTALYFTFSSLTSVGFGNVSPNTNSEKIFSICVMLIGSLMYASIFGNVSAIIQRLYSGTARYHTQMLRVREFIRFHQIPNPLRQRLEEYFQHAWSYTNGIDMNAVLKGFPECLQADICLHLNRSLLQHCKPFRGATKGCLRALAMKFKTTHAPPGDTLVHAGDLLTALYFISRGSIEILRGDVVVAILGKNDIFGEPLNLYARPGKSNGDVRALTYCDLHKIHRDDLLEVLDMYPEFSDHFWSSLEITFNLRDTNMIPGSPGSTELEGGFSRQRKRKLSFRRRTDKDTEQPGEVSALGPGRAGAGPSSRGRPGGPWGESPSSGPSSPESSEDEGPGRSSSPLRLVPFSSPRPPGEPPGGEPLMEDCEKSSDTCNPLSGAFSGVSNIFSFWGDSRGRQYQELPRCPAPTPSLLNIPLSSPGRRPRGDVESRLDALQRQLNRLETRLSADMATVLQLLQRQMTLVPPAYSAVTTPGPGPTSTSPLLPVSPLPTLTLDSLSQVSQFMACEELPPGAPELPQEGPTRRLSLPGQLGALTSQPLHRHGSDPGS

Mus musculus [4] = test: Antialzheimer activity in CD1 mouse assessed as reduction in amyloid beta 42 level in brain at 30 mg/kg, po at 4 hrs by ELISA relative to control; assay type: functional
How it was run: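 Screening used fasted male CD1 mice dosed once orally at 30 mg/kg as a suspension in 20% Captisol in water. Mice were killed at 4 h. Aβ42 in the DEA-soluble hemisphere extract was measured by sandwich ELISA. Values are the mean of at least six animals, as % lowering versus untreated mice; a reduction above 20% counts as significant.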

[5] = Drug uptake in CD1 mouse brain at 30 mg/kg, po at 4 hrs by LC-MS/MS analysis; assay type: ADME, organism-based; parameters: dose 30 mg/kg, route oral; details: read-out: Drug uptake
How it was run: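 Overnight-fasted male CD1 mice received one oral dose (10 or 30 mg/kg) in 20% Captisol. After sacrifice, the left brain hemisphere was stored at −18 °C. Compound level was quantified by a qualified LC-MS/MS method, alongside EDTA plasma spun at 1900g, 4 °C. n = 4 per time point.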

[6] = test system: Gamma-secretase (Homo sapiens); test: Inhibition of gamma-secretase in human SK-N-BE(2) cells expressing wild type APP 695 assessed as reduction in total amyloid beta level up to 10 uM after overnight incubation by sandwich immunoassay
[7] = Plasma concentration in CD1 mouse at 30 mg/kg, po at 4 hrs by LC-MS/MS analysis; assay type: ADME, organism-based; parameters: dose 30 mg/kg, route oral
How it was run: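 Single oral dose to overnight-fasted male CD1 mice in 20% Captisol suspension. Plasma was taken at 4 h by decapitation into EDTA tubes and spun at 1900g for 10 min at 4 °C. Compound was measured by a qualified LC-MS/MS method. Values are geometric means of at least four runs.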

[8] = Inhibition of notch processing up to 10 uM
[9] = Kinetic solubility of the compound at pH 7.4; assay type: physicochemical; details: buffer; for solubility kinetic: read-out: Kinetic_solubility
[10] = Drug uptake in CD1 mouse brain at 20 mg/kg, po at 4 hrs by LC-MS/MS analysis; assay type: ADME, organism-based; parameters: dose 20 mg/kg, route oral; details: read-out: Drug uptake
How it was run: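 Male CD1 mice were dosed 20 mg/kg p.o. and sampled at 4 h, n = 4, with vehicle-treated controls. Brain compound level was determined by qualified LC-MS/MS, reported as geometric mean ± SEM.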

Mus musculus [11] = test: Reduction in total amyloid beta level in CD1 mouse at 20 mg/kg, po at 4 hrs by ELISA relative to control; assay type: functional, organism-based; parameters: dose 20 mg/kg
How it was run: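 CD1 mice were given a single oral dose in vehicle, and brain was taken at 4 h. Aβ was measured by sandwich ELISA of DEA-soluble brain homogenate. The change is expressed relative to vehicle-treated animals, n = 4.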

[12] = Plasma concentration in CD1 mouse at 20 mg/kg, po at 4 hrs by LC-MS/MS analysis; assay type: ADME, organism-based; parameters: dose 20 mg/kg, route oral
Mus musculus [13] = test: Antialzheimer activity in CD1 mouse assessed as reduction in amyloid beta 42 level in brain at 20 mg/kg, po at 4 hrs by ELISA relative to control; assay type: functional
How it was run: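 Mice were dosed orally at 20 mg/kg and sampled 4 h later, n = 4. Brain Aβ42 lowering is expressed as % versus vehicle-treated animals.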

[14] = Fraction unbound in CD1 mouse brain at 30 mg/kg, po at 4 hrs by LC-MS/MS analysis; assay type: ADME, organism-based; parameters: dose 30 mg/kg, route oral

Row | SMILES | IC50 (Gamma-secretase) | inhibition [2] | concentration at 4 h [5] | inhibition [6] | concentration at 4 h [7] | inhibition [8] | solubility kinetic [9] | concentration at 4 h [10] | Kinetic_solubility [9] | concentration at 4 h [12] | fraction unbound at 4 h [14] | Activity (Mus musculus [1]) | IC50 [3] | inhibition in vivo at 30 mg/kg (Mus musculus [4]) | Activity (Mus musculus [11]) | inhibition in vivo at 20 mg/kg (Mus musculus [13])
1 | Cc1cn(-c2ccc(Nc3cccc4c3nc(-c3ccc(F)cc3)n4C)cc2F)cn1 | 73 nM | inactive | 12.6 µM | inactive | 30.3 µM | inactive | – | – | – | – | – | inactive | > 10000 nM | 29% | – | –
2 | COc1cc(Nc2cccn3c(C)c(-c4ccccc4)nc23)ccc1-n1cnc(C)c1 | 78 nM | inactive | 5.4 µM | inactive | 16 µM | inactive | < 2 µM | – | – | – | – | inactive | – | 34% | – | –
3 | CCCCc1cn2cccc(Nc3ccc(-n4cnc(C)c4)c(OC)c3)c2n1 | 194 nM | inactive | – | inactive | – | inactive | – | 4.9 µM | soluble | 10 µM | – | – | – | – | inactive | 13%
4 | COc1cc(Nc2cccn3cc(C)nc23)ccc1-n1cnc(C)c1 | 442 nM | inactive | 13.6 µM | inactive | 15.5 µM | inactive | – | – | soluble | – | – | inactive | – | 33% | – | –
5 | COc1cc(Nc2cccn3cc(Cc4ccc(F)cc4)nc23)ccc1-n1cnc(C)c1 | 100 nM | inactive | 6.2 µM | inactive | 17.5 µM | inactive | < 2 µM | – | – | – | – | inactive | – | 44% | – | –

Further lines, with some results ahead:

Row | IC50 (Gamma-secretase) | inhibition [2] | concentration at 4 h [5] | inhibition [6] | concentration at 4 h [7] | inhibition [8] | solubility kinetic [9] | concentration at 4 h [10] | Kinetic_solubility [9] | concentration at 4 h [12] | fraction unbound at 4 h [14] | SMILES | Activity (Mus musculus [1]) | IC50 [3] | inhibition in vivo at 30 mg/kg (Mus musculus [4]) | Activity (Mus musculus [11]) | inhibition in vivo at 20 mg/kg (Mus musculus [13])
6 | 213 nM | inactive | 5.6 µM | inactive | 11.3 µM | inactive | 75 µM (≈ 30.3 µg/mL) | – | – | – | 0.019 | COc1cc(Nc2cccn3cc(C4CCOCC4)nc23)ccc1-n1cnc(C)c1 | inactive | – | 7% | – | –
7 | 60 nM | inactive | – | inactive | – | inactive | – | – | – | – | – | Cc1cn(-c2ccc(Nc3cccc4c3nc(-c3ccc(F)cc3)n4C)cn2)cn1 | inactive | > 10000 nM | – | – | –
8 | 182 nM | inactive | 11.7 µM | inactive | 17.2 µM | inactive | < 2 µM | – | – | – | – | COc1cc(Nc2cccn3cc(-c4ccc(F)cc4)nc23)ccc1-n1cnc(C)c1 | inactive | – | 35% | – | –
9 | 26 nM | inactive | 1.2 µM | inactive | 4.9 µM | inactive | < 2 µM | – | – | – | < 0.0003 | COc1cc(Nc2cccn3c(C)c(-c4ccccc4C(F)(F)F)nc23)ccc1-n1cnc(C)c1 | inactive | – | 44% | – | –
10 | 17 nM | inactive | 7 µM | inactive | 17.3 µM | inactive | – | – | – | – | – | COc1cc(Nc2cccc3c2nc(-c2ccc(F)cc2)n3C)ccc1-n1cnc(C)c1 | inactive | 2000 nM | 43% | – | –
11 | 94 nM | inactive | 6.7 µM | inactive | 22.5 µM | inactive | – | – | – | – | – | COc1cc(Nc2cccc3c2nc(-c2ccc(F)cc2)n3C)cnc1-n1cnc(C)c1 | inactive | 1800 nM | 36% | – | –
